Measurements taken from ChEMBL document CHEMBL3603793, “Antimalarial activity of prodrugs of N-branched acyclic nucleoside phosphonate inhibitors of 6-oxopurine phosphoribosyltransferases” (Bioorg Med Chem, 2015).

How the values were obtained:
[1] = biological target: T1, Hypoxanthine-guanine phosphoribosyltransferase (Homo sapiens, UniProt P00492); assay: Inhibition of human HGPRT by spectrophotometric assay
T1 sequence (P00492 whole entry): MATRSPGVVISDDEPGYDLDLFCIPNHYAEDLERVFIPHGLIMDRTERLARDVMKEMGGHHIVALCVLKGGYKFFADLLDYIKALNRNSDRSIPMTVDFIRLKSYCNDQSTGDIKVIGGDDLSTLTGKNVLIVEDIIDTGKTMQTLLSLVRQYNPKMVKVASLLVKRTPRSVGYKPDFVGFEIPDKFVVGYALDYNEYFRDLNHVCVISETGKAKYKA
Method in brief: (§1)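 Spectrophotometric assay at 25°C in 0.1 M Tris-HCl, 10 mM MgCl2, pH 7.4. PRib-PP was the variable substrate and guanine the fixed substrate at a saturating 60 μM. Values are apparent Ki, since only one concentration of the second substrate was used, calculated from Km(app) = Km(1+[I]/Ki(app)).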

[2] = Inhibition of Plasmodium falciparum HGXPRT by spectrophotometric assay; method in brief: as §1
Plasmodium falciparum [3] = assay: Antimalarial activity against chloroquine-sensitive Plasmodium falciparum D6 infected in erythrocytes assessed as inhibition of [3H]-hypoxanthine incorporation after 6 days; type: functional, organism-based
Plasmodium falciparum [4] = assay: Antimalarial activity against chloroquine-resistant Plasmodium falciparum W2 infected in erythrocytes assessed as inhibition of [3H]-hypoxanthine incorporation after 6 days; type: functional, organism-based
[5] = Cytotoxicity against human A549 cells after 4 days; type: cell-based
Method in brief: (§2)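 Cells seeded in 96-well plates at 7,500 (A549) or 15,000 (C32, C32-TG) per well; compounds added at serial dilutions 24 h later. Incubated four days at 37°C, then trypsinized and counted with a Coulter Counter. CC50 is the concentration giving 50% proliferation versus untreated cells, obtained by extrapolation; mean ± SEM of two or three independent tests.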

[6] = Cytotoxicity against human C32 cells after 4 days; type: cell-based; method in brief: as §2
[7] = Cytotoxicity against human HGPRT-deficient thioguanine-resistant C32TG cells after 4 days; type: cell-based; method in brief: as §2

Compound	Ki [1]	Ki [2]	IC50 (Plasmodium falciparum [3])	IC50 (Plasmodium falciparum [4])	CC50 at 96 h [5]	CC50 at 96 h [6]	CC50 at 96 h [7]
Nc1nc2c(ncn2CCN(CCOCc2ccccc2)CCP(=O)(O)O)c(=O)[nH]1	1.9 µM	2.4 µM					
Nc1nc2c(ncn2CCN(CCP(=O)(O)O)CC(O)CO)c(=O)[nH]1 (configuration not stated)	0.6 µM	0.6 µM					
Nc1nc2c(ncn2CCN(CCP(=O)(O)O)CP(=O)(O)O)c(=O)[nH]1	2 µM	1 µM					
O=c1[nH]cnc2c1ncn2CCN(CCP(=O)(O)O)CC(O)CO (configuration not stated)	3.8 µM	5 µM					
O=c1[nH]cnc2c1ncn2CCN(CCP(=O)(O)O)CP(=O)(O)O	10 µM	6 µM					
O=c1[nH]cnc2c1ncn2CCN(CCOCc1ccccc1)CCP(=O)(O)O	13 µM	4.3 µM					
CCOC(=O)[C@H](Cc1ccccc1)NP(=O)(CCN(CCC(=O)OC)CCn1cnc2c(=O)[nH]cnc21)N[C@@H](Cc1ccccc1)C(=O)OCC			3.5 µM	2.9 µM	70 µM	> 300 µM	212 µM
CCOC(=O)[C@H](Cc1ccccc1)NP(=O)(CCN(CCCC#N)CCn1cnc2c(=O)[nH]cnc21)N[C@@H](Cc1ccccc1)C(=O)OCC			4.2 µM	5.5 µM	30 µM	102 µM	89 µM
CC(C)OC(=O)[C@H](Cc1ccccc1)NP(=O)(CCN(CCOCc1ccccc1)CCn1cnc2c(=O)[nH]cnc21)N[C@@H](Cc1ccccc1)C(=O)OC(C)C			1.5 µM	2.8 µM	23 µM	13 µM	18 µM
CCOC(=O)[C@H](Cc1ccccc1)NP(=O)(CCN(CCn1cnc2c(=O)[nH]cnc21)CP(=O)(N[C@@H](Cc1ccccc1)C(=O)OCC)N[C@@H](Cc1ccccc1)C(=O)OCC)N[C@@H](Cc1ccccc1)C(=O)OCC			4.7 µM	1.6 µM	41 µM	23 µM	25 µM
CCOC(=O)[C@H](Cc1ccccc1)NP(=O)(CCN(CCn1cnc2c(=O)[nH]cnc21)CCP(=O)(N[C@@H](Cc1ccccc1)C(=O)OCC)N[C@@H](Cc1ccccc1)C(=O)OCC)N[C@@H](Cc1ccccc1)C(=O)OCC			3.1 µM	2.7 µM	79 µM	48 µM	48 µM
CCOC(=O)[C@H](Cc1ccccc1)NP(=O)(CCN(CCC(=O)OC)CCn1cnc2c(=O)[nH]c(N)nc21)N[C@@H](Cc1ccccc1)C(=O)OCC			11.8 µM	5.6 µM	> 300 µM	> 300 µM	> 300 µM
CCOC(=O)[C@H](Cc1ccccc1)NP(=O)(CCN(CCCC(=O)OC)CCn1cnc2c(=O)[nH]c(N)nc21)N[C@@H](Cc1ccccc1)C(=O)OCC			8.6 µM	5.7 µM	≥ 232 µM	234 µM	≥ 246 µM
CC(C)OC(=O)[C@H](Cc1ccccc1)NP(=O)(CCN(CCOCc1ccccc1)CCn1cnc2c(=O)[nH]c(N)nc21)N[C@@H](Cc1ccccc1)C(=O)OC(C)C			1.6 µM	2.9 µM	20 µM	17 µM	23 µM
CCOC(=O)[C@H](Cc1ccccc1)NP(=O)(CCN(CCn1cnc2c(=O)[nH]c(N)nc21)CP(=O)(N[C@@H](Cc1ccccc1)C(=O)OCC)N[C@@H](Cc1ccccc1)C(=O)OCC)N[C@@H](Cc1ccccc1)C(=O)OCC			10.4 µM	4.6 µM	> 300 µM	65 µM	56 µM
CCOC(=O)[C@H](Cc1ccccc1)NP(=O)(CCN(CCn1cnc2c(=O)[nH]c(N)nc21)CCP(=O)(N[C@@H](Cc1ccccc1)C(=O)OCC)N[C@@H](Cc1ccccc1)C(=O)OCC)N[C@@H](Cc1ccccc1)C(=O)OCC			6.3 µM	7.4 µM	144 µM	51 µM	53 µM
